Reference: ChEMBL document CHEMBL4024770, “Augmentation of Anticancer Drug Efficacy in Murine Hepatocellular Carcinoma Cells by a Peripherally Acting Competitive N-Methyl-d-aspartate (NMDA) Receptor Antagonist” (J Med Chem, 2017)
Activity calls are given as the source filed them. No cut-off for these calls is given here.

Tests used:
[1] = biological target: Glutamate receptor ionotropic, kainate 3 (Rattus norvegicus, UniProt P42264); assay: Displacement of [3H]-KA from recombinant homomeric rat GluK3a receptor expressed in baculovirus infected Sf9 insect cell membranes by scintillation counting method
Sequence of Glutamate receptor ionotropic, kainate 3 (P42264 whole entry): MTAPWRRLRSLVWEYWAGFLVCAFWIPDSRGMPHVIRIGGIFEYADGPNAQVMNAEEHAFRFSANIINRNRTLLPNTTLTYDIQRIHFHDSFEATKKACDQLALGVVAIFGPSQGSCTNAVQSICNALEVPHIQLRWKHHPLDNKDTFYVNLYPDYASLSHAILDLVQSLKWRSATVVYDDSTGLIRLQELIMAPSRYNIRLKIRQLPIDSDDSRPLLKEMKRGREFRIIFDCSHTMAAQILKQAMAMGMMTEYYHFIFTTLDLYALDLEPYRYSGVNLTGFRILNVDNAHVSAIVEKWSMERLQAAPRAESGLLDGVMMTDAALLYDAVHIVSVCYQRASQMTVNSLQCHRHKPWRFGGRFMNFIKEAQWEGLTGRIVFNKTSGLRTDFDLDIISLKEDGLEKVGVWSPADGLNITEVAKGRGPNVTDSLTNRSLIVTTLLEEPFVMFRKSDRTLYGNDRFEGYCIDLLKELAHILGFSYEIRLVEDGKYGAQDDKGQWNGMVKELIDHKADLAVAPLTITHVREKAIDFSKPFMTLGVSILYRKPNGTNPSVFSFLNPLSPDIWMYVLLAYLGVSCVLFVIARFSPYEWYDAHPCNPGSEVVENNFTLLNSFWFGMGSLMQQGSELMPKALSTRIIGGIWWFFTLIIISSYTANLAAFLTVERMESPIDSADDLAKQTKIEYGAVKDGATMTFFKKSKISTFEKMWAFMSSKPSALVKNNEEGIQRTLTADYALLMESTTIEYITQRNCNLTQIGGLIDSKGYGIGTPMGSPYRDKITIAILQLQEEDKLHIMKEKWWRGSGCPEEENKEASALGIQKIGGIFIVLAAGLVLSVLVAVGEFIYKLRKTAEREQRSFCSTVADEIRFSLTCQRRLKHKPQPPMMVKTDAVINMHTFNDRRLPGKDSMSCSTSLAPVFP

[2] = Displacement of [3H]-AMPA from AMPA receptor in Sprague-Dawley rat brain synaptosomes after 30 mins by scintillation counting method; type: subcellular
[3] = Displacement of [3H]-KA from KA receptor in Sprague-Dawley rat brain synaptosomes after 60 mins by scintillation counting method; type: subcellular
[4] = Displacement of [3H]-CGP-39653 from NMDA receptor in Sprague-Dawley rat brain synaptosomes after 60 mins by scintillation counting method; type: subcellular
[5] = biological target: Glutamate receptor ionotropic, kainate 1 (Rattus norvegicus, UniProt P22756); assay: Displacement of [3H]-SYM2081 from recombinant homomeric rat GluK1 (Q)1b receptor expressed in baculovirus infected Sf9 insect cell membranes by scintillation counting method
Sequence of Glutamate receptor ionotropic, kainate 1 (P22756 whole entry): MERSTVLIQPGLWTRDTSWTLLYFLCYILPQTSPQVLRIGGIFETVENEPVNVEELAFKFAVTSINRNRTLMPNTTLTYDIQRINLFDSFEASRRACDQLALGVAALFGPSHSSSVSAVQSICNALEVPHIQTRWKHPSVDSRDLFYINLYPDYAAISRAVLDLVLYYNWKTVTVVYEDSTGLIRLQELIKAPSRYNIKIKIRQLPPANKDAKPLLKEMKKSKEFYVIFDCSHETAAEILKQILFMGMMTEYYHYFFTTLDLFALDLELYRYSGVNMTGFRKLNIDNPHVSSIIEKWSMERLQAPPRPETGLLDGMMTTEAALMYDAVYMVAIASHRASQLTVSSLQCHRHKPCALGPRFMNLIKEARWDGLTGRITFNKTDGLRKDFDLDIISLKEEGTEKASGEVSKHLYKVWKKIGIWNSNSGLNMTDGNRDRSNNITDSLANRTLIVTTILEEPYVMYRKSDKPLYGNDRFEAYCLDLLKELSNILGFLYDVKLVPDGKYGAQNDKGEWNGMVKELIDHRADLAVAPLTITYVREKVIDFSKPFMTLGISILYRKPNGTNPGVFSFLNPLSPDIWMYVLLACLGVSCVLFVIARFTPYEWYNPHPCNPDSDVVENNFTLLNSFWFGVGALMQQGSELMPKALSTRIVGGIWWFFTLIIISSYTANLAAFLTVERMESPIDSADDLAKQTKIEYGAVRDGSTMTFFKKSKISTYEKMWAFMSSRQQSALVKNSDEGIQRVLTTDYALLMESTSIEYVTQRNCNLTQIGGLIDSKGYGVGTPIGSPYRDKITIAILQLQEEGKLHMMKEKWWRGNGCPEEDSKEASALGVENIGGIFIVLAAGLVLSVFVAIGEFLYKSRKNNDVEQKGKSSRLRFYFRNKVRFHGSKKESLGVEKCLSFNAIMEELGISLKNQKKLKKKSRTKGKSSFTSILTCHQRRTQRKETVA

[6] = biological target: Glutamate receptor ionotropic, kainate 2 (Rattus norvegicus, UniProt P42260); assay: Displacement of [3H]-KA from recombinant homomeric rat GluK2 (V,C,R)a receptor expressed in baculovirus infected Sf9 insect cell membranes by scintillation counting method
Sequence of Glutamate receptor ionotropic, kainate 2 (P42260 whole entry): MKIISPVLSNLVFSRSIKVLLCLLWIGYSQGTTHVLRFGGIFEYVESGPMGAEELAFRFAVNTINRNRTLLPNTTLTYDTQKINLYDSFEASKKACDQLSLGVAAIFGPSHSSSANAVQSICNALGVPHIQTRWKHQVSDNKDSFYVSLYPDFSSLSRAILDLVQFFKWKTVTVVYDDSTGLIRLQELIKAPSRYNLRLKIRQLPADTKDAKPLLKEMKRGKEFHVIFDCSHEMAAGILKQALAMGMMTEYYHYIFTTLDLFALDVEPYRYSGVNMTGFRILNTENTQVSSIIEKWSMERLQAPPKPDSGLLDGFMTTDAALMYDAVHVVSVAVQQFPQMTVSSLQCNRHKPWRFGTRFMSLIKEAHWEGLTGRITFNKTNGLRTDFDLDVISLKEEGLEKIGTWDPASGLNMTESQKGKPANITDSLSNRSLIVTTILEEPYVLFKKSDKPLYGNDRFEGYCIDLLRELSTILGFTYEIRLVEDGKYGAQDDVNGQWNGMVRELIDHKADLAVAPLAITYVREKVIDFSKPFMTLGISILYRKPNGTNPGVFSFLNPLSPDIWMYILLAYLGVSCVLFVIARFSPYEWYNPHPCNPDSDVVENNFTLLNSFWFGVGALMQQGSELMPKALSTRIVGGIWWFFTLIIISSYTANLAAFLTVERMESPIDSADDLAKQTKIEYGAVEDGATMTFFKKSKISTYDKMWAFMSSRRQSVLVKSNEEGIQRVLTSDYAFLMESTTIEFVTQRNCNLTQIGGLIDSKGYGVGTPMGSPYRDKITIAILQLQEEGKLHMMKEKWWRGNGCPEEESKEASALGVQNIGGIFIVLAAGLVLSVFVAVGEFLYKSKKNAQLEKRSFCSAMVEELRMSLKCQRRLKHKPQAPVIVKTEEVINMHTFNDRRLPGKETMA

[7] = biological target: Glutamate NMDA receptor; Grin1/Grin2a (Rattus norvegicus, UniProt P35439+Q00959); assay: Antagonist activity at recombinant rat GluN1a/GluN2A expressed in Xenopus laevis oocytes assessed as inhibition of glycine/glutamate-mediated current responses by two-electrode voltage clamp method; type: cell-based
Outline: (§1)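 Xenopus oocytes were injected with rat GluN1 and GluN2A–D cRNA (1:2) and recorded 2–6 days later by TEVC at room temperature, −40 mV, in Ba2+-containing recording solution, pH 7.4. Currents were evoked by 100 μM glycine plus glutamate at 2–3× EC50: 10 μM for GluN2A, 3 μM for GluN2B and GluN2C, 1 μM for GluN2D. IC50 from Hill fits per oocyte; Ki estimated.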

[8] = biological target: Glutamate NMDA receptor; Grin1/Grin2b (Rattus norvegicus, UniProt P35439+Q00960); assay: Antagonist activity at recombinant rat GluN1a/GluN2B expressed in Xenopus laevis oocytes assessed as inhibition of glycine/glutamate-mediated current responses by two-electrode voltage clamp method; type: cell-based; outline: as §1
[9] = biological target: Glutamate NMDA receptor; Grin1/Grin2c (Rattus norvegicus, UniProt P35439+Q00961); assay: Antagonist activity at recombinant rat GluN1a/GluN2C expressed in Xenopus laevis oocytes assessed as inhibition of glycine/glutamate-mediated current responses by two-electrode voltage clamp method; type: cell-based; outline: as §1
Sequence of Glutamate NMDA receptor; Grin1/Grin2c (Q00961 whole entry, other chains not shown): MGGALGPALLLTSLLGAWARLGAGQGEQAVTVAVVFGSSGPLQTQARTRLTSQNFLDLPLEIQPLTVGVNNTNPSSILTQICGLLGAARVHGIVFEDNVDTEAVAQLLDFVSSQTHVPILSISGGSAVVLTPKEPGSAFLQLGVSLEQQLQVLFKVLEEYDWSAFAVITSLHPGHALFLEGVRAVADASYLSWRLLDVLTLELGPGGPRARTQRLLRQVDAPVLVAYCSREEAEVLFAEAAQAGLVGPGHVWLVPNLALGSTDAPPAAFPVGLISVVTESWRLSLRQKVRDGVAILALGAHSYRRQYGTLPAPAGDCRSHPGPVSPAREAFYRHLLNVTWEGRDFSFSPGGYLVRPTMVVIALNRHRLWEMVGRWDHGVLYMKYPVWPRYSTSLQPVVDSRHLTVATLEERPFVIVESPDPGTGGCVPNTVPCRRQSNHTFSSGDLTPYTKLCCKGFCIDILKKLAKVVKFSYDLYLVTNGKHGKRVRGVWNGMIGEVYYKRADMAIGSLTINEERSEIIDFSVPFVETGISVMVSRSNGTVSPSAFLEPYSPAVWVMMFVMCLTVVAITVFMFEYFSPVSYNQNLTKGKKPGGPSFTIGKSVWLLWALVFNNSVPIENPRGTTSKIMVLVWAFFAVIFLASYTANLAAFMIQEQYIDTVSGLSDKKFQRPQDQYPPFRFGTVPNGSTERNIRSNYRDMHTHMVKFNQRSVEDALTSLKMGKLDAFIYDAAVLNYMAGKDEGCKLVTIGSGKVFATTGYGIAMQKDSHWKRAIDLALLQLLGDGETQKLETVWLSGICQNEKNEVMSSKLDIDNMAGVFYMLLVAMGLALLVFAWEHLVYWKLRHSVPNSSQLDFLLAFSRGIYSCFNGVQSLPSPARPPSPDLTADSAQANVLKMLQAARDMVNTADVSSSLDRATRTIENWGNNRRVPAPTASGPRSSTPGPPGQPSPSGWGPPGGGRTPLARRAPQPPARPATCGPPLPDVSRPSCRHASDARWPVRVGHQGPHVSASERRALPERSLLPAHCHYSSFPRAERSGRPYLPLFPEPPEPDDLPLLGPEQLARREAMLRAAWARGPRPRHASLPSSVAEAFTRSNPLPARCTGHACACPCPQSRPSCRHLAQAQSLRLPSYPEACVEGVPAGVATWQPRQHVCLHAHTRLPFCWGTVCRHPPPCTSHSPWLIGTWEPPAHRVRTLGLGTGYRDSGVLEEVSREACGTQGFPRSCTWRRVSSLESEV

[10] = biological target: Ionotropic glutamate receptor NMDA 1/2D (Rattus norvegicus, UniProt P35439+Q62645); assay: Antagonist activity at recombinant rat GluN1a/GluN2D expressed in Xenopus laevis oocytes assessed as inhibition of glycine/glutamate-mediated current responses by two-electrode voltage clamp method; type: cell-based; outline: as §1
Mus musculus [11] = species on record: Mus musculus; assay: Antagonist activity at NMDA receptor in Nras driven p53 deficient mouse HCC cell membranes assessed as LPS-stimulated PGE2 levels at 10 uM after 24 hrs by LC-MS/MS method (reference value: 162 +/- 7%); parameters: scale not given: the % may be the effect or the level left
Outline: (§2)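 Mouse Nras-driven p53−/− HCC cells in DMEM with 2 mM L-glutamine, 10% heat-inactivated FBS and penicillin/streptomycin. Cells incubated 24 h with or without antagonist, either without LPS or with 2.5 μg/mL LPS in the growth medium. Cells washed three times with ice-cold HBSS and lysed in acetonitrile on ice. PGE₂ in lysates measured by LC-MS/MS (LLOQ 1 nM) and expressed as % of control; n=3.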

Mus musculus [12] = species on record: Mus musculus; assay: Antagonist activity at NMDA receptor in Nras driven p53 deficient mouse HCC cell membranes assessed as inhibition of NMDA-induced intracellular Ca2+ transients at 20 uM […] by fluo-4AM dye-based fluorescence assay
Outline: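 Intact murine HCC cells loaded with 5 μM Fluo-4-AM for 45 min, then washed out for 20 min in BSS (mM: 2.5 KCl, 152 NaCl, 10 glucose, 2 CaCl₂, 10 HEPES, pH 7.4). 150 μM NMDA applied for 15 s by fast perfusion, alone or together with antagonist. Fluorescence imaged with 495 nm excitation on a CCD camera. Read-out is the percentage of cells showing induced Ca²⁺ transients; n=5.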

Mus musculus [13] = species on record: Mus musculus; assay: Antagonist activity at NMDA receptor in Nras driven p53 deficient mouse HCC cell membranes assessed as PGE2 levels at 10 uM after 24 hrs by LC-MS/MS method relative to control; parameters: scale not given: the % may be the effect or the level left; outline: as §2
Mus musculus [14] = species on record: Mus musculus; assay: Antagonist activity at NMDA receptor in Nras driven p53 deficient mouse HCC cell membranes assessed as potentiation of 1 uM sorafenib-mediated antiproliferative activity by measuring cell viability at 100 uM after 72 hrs by resazurin assay (reference value: […] +/- […]%)
Mus musculus [15] = species on record: Mus musculus; assay: Antagonist activity at NMDA receptor in Nras driven p53 deficient mouse HCC cell membranes assessed as potentiation of 2.5 uM sorafenib-mediated antiproliferative activity by measuring cell viability at 100 uM after 72 hrs by resazurin assay (reference value: […] +/- […]%)
Mus musculus [16] = species on record: Mus musculus; assay: Antagonist activity at NMDA receptor in Nras driven p53 deficient mouse HCC cell membranes assessed as potentiation of 5 uM sorafenib-mediated antiproliferative activity by measuring cell viability at 100 uM after 72 hrs by resazurin assay (reference value: […] +/- […]%)
Mus musculus [17] = species on record: Mus musculus; assay: Antagonist activity at NMDA receptor in Nras driven p53 deficient mouse HCC cell membranes assessed as potentiation of 10 uM sorafenib-mediated antiproliferative activity by measuring cell viability at 100 uM after 72 hrs by resazurin assay (reference value: […] +/- […]%)
[18] = Antiproliferative activity against Nras driven p53 deficient mouse HCC cells assessed as cell viability at 100 uM after 72 hrs by resazurin assay relative to control; type: functional; conditions: read-out: Activity

Row | Ki [1] [µM] | IC50 [2] [µM] | IC50 [3] [µM] | Ki [4] [µM] | Ki [5] [µM] | Ki [6] [µM] | SMILES | further results
1 |  | > 100 | > 100 | 35 |  |  | O=C(O)[C@H]1NCC[C@@H]1c1ccc(O)c(O)c1 | pKi [4]: 4.46
2 | > 100 | > 100 | > 100 |  | > 100 | > 100 | Cc1ccc([C@H]2CCN[C@@H]2C(=O)O)cc1C(=O)O | 
3 | > 100 | > 100 | > 100 |  | > 100 | > 100 | O=C(O)c1cc([C@H]2CCN[C@@H]2C(=O)O)ccc1Br | 
4 | > 100 | > 100 | > 100 | > 100 | > 100 | > 100 | NC(=O)c1cccc([C@H]2CCN[C@@H]2C(=O)O)c1 | 
5 |  | > 100 | > 100 | > 100 |  |  | Nc1cccc([C@H]2CCN[C@@H]2C(=O)O)c1 | 

More lines, now with the values behind:

Row | SMILES | Ki [1] [µM] | IC50 [2] [µM] | IC50 [3] [µM] | Ki [4] [µM] | Ki [5] [µM] | Ki [6] [µM] | further results
6 | N#Cc1cccc([C@H]2CCN[C@@H]2C(=O)O)c1 | > 1000 | > 100 | > 100 | > 100 | > 1000 | > 1000 | 
7 | O=C(O)[C@H]1NCC[C@@H]1c1cccc(B(O)O)c1 | > 100 | > 100 | > 100 | > 100 | > 1000 | > 1000 | 
8 | N[C@H](CCCP(=O)(O)O)C(=O)O |  |  |  |  |  |  | Ki [7]: 0.39 µM; Ki [8]: 2.8 µM; Ki [9]: 5.9 µM; Ki [10]: 21 µM; Activity (Mus musculus [11]): 110%; inhibition (Mus musculus [12]): Active; Activity (Mus musculus [13]): 58%; Activity (Mus musculus [14]): 70%; Activity (Mus musculus [15]): 63%; Activity (Mus musculus [16]): 44%; Activity (Mus musculus [17]): 16%; viability at 100 µM [18]: 79%
9 | O=C(O)[C@H]1NCC[C@@H]1c1cccc(Cl)c1 | > 100 | > 100 | > 100 | > 100 | > 100 | > 100 | 
10 | O=C(O)[C@H]1NCC[C@@H]1c1cccc(C(F)(F)F)c1 | > 100 | > 100 | > 100 | > 100 | > 100 | > 100 | 
11 | Cl.O=C(O)c1cc([C@H]2CCN[C@@H]2C(=O)O)ccc1F | 11 | > 100 | 59 | 4.6 | 12 | > 100 | pIC50 [3]: 4.23; pKi [4]: 5.34
